Test results published in ChEMBL document CHEMBL1123170, “Drug design via pharmacophore identification. Dopaminergic activity of 3H-benz[e]indol-8-amines and their mode of interaction with the dopamine receptor” (1986).
Calls of active or inactive are those of the source. The rule behind the calls is not given here.

What was measured:
Rattus norvegicus [1] = assay: Contralateral turning characteristic of dopamine agonist was measured in rat at 10 Po mg/kg dose; format: functional
In short: (§1)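 Male Sprague-Dawley rats with unilateral 6-OHDA nigrostriatal lesions, groups of 4-5, reused at least 1 week apart. Dosed po or sc as stated, placed at once in a rotometer, and rotation recorded continuously until it stopped. Readout is total contralateral turns (mean ± SEM). Doses given as base.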

Rattus norvegicus [2] = assay: Compound was evaluated for its ability to induce locomotion in rats rendered akinetic by bilateral anterolateral hyphalamic injection of 6-OHDA at 2.5 mg/kg dose after sc administration; format: functional; conditions: route subcutaneous
In short: (§2)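 Male Sprague-Dawley rats with 6-OHDA lesions of the anterolateral hypothalamus on both sides; tested 4 days after lesioning. Compound given sc, then rats placed in an open field. Ambulation recorded in 2-min periods across 2 h; one score = all four limbs placed in one square. Readout is the cumulative ambulation score (mean ± SEM).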

Rattus norvegicus [3] = assay: Contralateral turning characteristic of dopamine agonist was measured in rat at 10 Sc mg/kg dose; format: functional; in short: as §1
Mus musculus = assay: Compound was tested for its ability to antagonize the catalepsy produced in mice after sc administration; format: functional
In short: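 Male Swiss albino mice (21-25 g), groups of 10-12. Reserpine 5 mg/kg ip given 17 h before sc test drug. Catalepsy checked before dosing and at 0.5, 1, 2, 3.5 and 5 h: mouse placed on a rubber stopper (5 cm diameter, 2.5 cm high) for 3 min; staying on counts as cataleptic. Quantal ED50 = dose reversing catalepsy in 50% of mice.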

Rattus norvegicus [4] = assay: Effect of pretreatment with alpha-MPT on the rotational behavior induced by the compound (5 mg/kg, sc) in rats with 6-OHDA induced lesions (indicates that it acted directly on DA receptors); format: functional
Rattus norvegicus [5] = assay: Ability to induce locomotion in rats rendered akinetic by bilateral anterolateral hyphalamic injection of 6-OHDA at 2.5 mg/kg dose after sc administration; format: functional; conditions: route subcutaneous; in short: as §2
Rattus norvegicus [6] = assay: Compound was evaluated for its ability to induce locomotion in rats rendered akinetic by bilateral anterolateral hyphalamic injection of 6-OHDA at 10 Po mg/kg dose after sc administration; format: functional
In short: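 Male Sprague-Dawley rats with bilateral 6-OHDA lesions of the anterolateral hypothalamus were tested 4 days after lesioning, dosed, and placed in an open field. Ambulation (all four limbs placed in one square = one score) was counted over six 2-min periods within 2 h. Result is the cumulative ambulation score, mean ± SEM. Doses refer to the base.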

Rattus norvegicus [7] = assay: Contralateral turning characteristic was measured in rat at 5 po mg/kg dose; format: functional
In short: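 Male Sprague-Dawley rats with unilateral 6-OHDA lesions of the nigrostriatal pathway, in groups of 4-5, were reused at intervals of at least 1 week. After dosing, each rat was placed straight into a rotometer and recorded continuously until rotation ceased. Result is total contralateral turns, mean ± SEM. Doses refer to the base.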

Rattus norvegicus [8] = assay: Compound was evaluated for its ability to induce locomotion in rats rendered akinetic by bilateral anterolateral hyphalamic injection of 6-OHDA at 30 mg/kg dose after sc administration; I=Inactive; format: functional, organism-based; design: dose 30 mg/kg; in short: as §2
Rattus norvegicus [9] = assay: Compound was evaluated for its ability to induce locomotion in rats rendered akinetic by bilateral anterolateral hyphalamic injection of 6-OHDA at 10 mg/kg dose after sc administration; format: functional; conditions: route subcutaneous; in short: as §2
[10] = target: Dopamine receptor (Rattus norvegicus) (UniProt P25115+P19020+P30729+P18901+P61169); assay: Dopamine receptor agonistic activity measured as Contralateral turning characteristic was measured in rat at 2.5 Sc mg/kg dose; format: functional, organism-based; in short: as §1

SMILES: CN(C)C1CCc2ccc3[nH]ccc3c2C1 (stereo not given)
- Activity (Rattus norvegicus [1]): 4947
- Ambulation score (Rattus norvegicus [2]): 378
- Activity (Rattus norvegicus [3]): 4540
- ED50 (Mus musculus): 5.8 mg/kg

SMILES: CCCN(CCC)C1CCc2ccc3[nH]ccc3c2C1 (stereo not given)
- Activity (Rattus norvegicus [4]): 3460
- Ambulation score (Rattus norvegicus [5]): 287
- ED50 (Mus musculus): 2.3 mg/kg

SMILES: CC(C)C[C@H]1C(=O)N2CCC[C@H]2[C@]2(O)O[C@](NC(=O)[C@@H]3C=C4c5cccc6[nH]c(Br)c(c56)C[C@H]4N(C)C3)(C(C)C)C(=O)N12 [BROMOCRIPTINE]
- Ambulation score (Rattus norvegicus [6]): 112
- Activity (Rattus norvegicus [7]): 1805
- ED50 (Mus musculus): 2.3 mg/kg

SMILES: CN(C)C1CCc2ccc3c(ccn3C)c2C1 (stereo not given)
- Ambulation score (Rattus norvegicus [8]): inactive
- ED50 (Mus musculus): > 30 mg/kg

SMILES: CCCN(CCC)C1CCc2ccc3c(ccn3C)c2C1 (stereo not given)
- ED50 (Mus musculus): 5 mg/kg
- Ambulation score (Rattus norvegicus [9]): <100
- Activity [10]: < 300
